Data published in ChEMBL document CHEMBL1649159, “A redox basis for metronidazole resistance in Helicobacter pylori” (Antimicrob Agents Chemother, 2009).
Converted amounts (≈) assume the structure as drawn.

Columns and labels:
Helicobacter pylori [1] = test: Prodrug activation in compound-resistant Helicobacter pylori 10593a/2 lysate harboring rdxA C177stop mutant gene assessed as compound reduction under argonized microaerobic condition per mg of protein
In short: (§1)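 Lysates of H. pylori strains grown at 37°C, either aerobically (5% CO2 in air) or microaerobically (5% CO2, 5% O2, 90% N2), with Mtr and NADH as substrates for reduction activity. Some lysate samples were argon-treated to displace oxygen. Protein content was measured by bicinchoninic acid microtiter assay.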

Helicobacter pylori [2] = test: Antimicrobial activity against Helicobacter pylori HER 126 V1 by Etest; type: functional
In short: (§2)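 Metronidazole susceptibility by Etest, repeated in triplicate, on clinical matched-pair isolates collected after failed metronidazole treatment. Strains were grown at 37°C either microaerobically (5% CO2, 5% O2, 90% N2) or aerobically (5% CO2 in air). Isolates were called resistant above a threshold of 8 µg ml–1.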

Helicobacter pylori [3] = test: Prodrug activation in Helicobacter pylori RIG 117 J0 lysate assessed as compound reduction under argonized microaerobic condition per mg of protein
In short: (§3)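 Metronidazole reduction was measured in lysate suspensions with Mtr and NADH as substrates. Cells were grown at 37°C either aerobically (5% CO2 in air) or microaerobically (5% CO2, 5% O2, 90% N2). Lysate samples were either argon-treated to displace oxygen or left untreated. Rates were expressed per mg protein, with protein determined by the bicinchoninic acid method.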

Helicobacter pylori [4] = test: Prodrug activation in compound-resistant Helicobacter pylori CAS 015 J56 lysate harboring rdxA L132stop and frxA L39stop mutant genes assessed as compound reduction under oxygenated microaerobic condition per mg of protein; in short: as §1
Helicobacter pylori [5] = test: Antimicrobial activity against compound-resistant Helicobacter pylori CAS 015 J56 harboring rdxA L132stop and frxA L39stop mutant genes by Etest; type: functional; in short: as §2
Helicobacter pylori [6] = test: Antimicrobial activity against Helicobacter pylori CAS 015 J0 by Etest; type: functional
In short: (§4)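 Etest MIC determination, repeated in triplicate. Strains were grown at 37°C, either aerobically (5% CO2 in air) or microaerobically (5% CO2, 5% O2, 90% N2). Strains were classed as susceptible or resistant using a resistance threshold of 8 µg ml–1, following clinical practice.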

Helicobacter pylori [7] = test: Prodrug activation in compound-resistant Helicobacter pylori 10593a/2 lysate harboring rdxA C177stop mutant gene assessed as compound reduction under oxygenated aerobic condition per mg of protein; in short: as §1
Helicobacter pylori [8] = test: Prodrug activation in Helicobacter pylori CAS 015 J0 lysate assessed as compound reduction under argonized aerobic condition per mg of protein; in short: as §3
Helicobacter pylori [9] = test: Prodrug activation in Helicobacter pylori HER 126 V1 lysate assessed as compound reduction under argonized microaerobic condition per mg of protein; in short: as §1
Helicobacter pylori [10] = test: Antimicrobial activity against compound-resistant Helicobacter pylori RIG 117 J56 harboring rdxA R16C and frxA A40stop mutant genes by Etest; type: functional; in short: as §2
Helicobacter pylori [11] = test: Prodrug activation in Helicobacter pylori 10593/2 lysate assessed as compound reduction under oxygenated aerobic condition per mg of protein; in short: as §1
Helicobacter pylori [12] = test: Prodrug activation in Helicobacter pylori CAS 015 J0 lysate assessed as compound reduction under argonized microaerobic condition per mg of protein; in short: as §3
Helicobacter pylori [13] = test: Prodrug activation in Helicobacter pylori RIG 117 J0 lysate assessed as compound reduction under argonized aerobic condition per mg of protein; conditions: in vivo; in short: as §3
Helicobacter pylori [14] = test: Prodrug activation in Helicobacter pylori 10593a/2 lysate harboring rdxA C177stop mutant gene assessed as compound reduction under oxygenated microaerobic condition per mg of protein; in short: as §1
Helicobacter pylori [15] = test: Prodrug activation in Helicobacter pylori HER 126 V1 lysate assessed as compound reduction under argonized aerobic condition per mg of protein; in short: as §3
Helicobacter pylori [16] = test: Prodrug activation in Helicobacter pylori CAS 015 J0 lysate assessed as compound reduction under oxygenated aerobic condition per mg of protein; in short: as §1
Helicobacter pylori [17] = test: Antimicrobial activity against Helicobacter pylori RIG 117 J0 by Etest; type: functional; in short: as §4
Helicobacter pylori [18] = test: Prodrug activation in Helicobacter pylori 10593/2 lysate assessed as compound reduction under argonized microaerobic condition per mg of protein; in short: as §3
Helicobacter pylori [19] = test: Prodrug activation in Helicobacter pylori HER 126 V1 lysate assessed as compound reduction under oxygenated microaerobic condition per mg of protein; conditions: in vivo; in short: as §3
Helicobacter pylori [20] = test: Prodrug activation in compound-resistant Helicobacter pylori HER 126 V4 lysate assessed as compound reduction under oxygenated microaerobic condition per mg of protein; conditions: in vivo; in short: as §1
Helicobacter pylori [21] = test: Prodrug activation in compound-resistant Helicobacter pylori RIG 117 J56 lysate harboring rdxA R16C and frxA A40stop mutant genes assessed as compound reduction under oxygenated microaerobic condition per mg of protein; type: organism-based; conditions: in vivo; in short: as §1
Helicobacter pylori [22] = test: Antimicrobial activity against compound-resistant Helicobacter pylori 10593a/2 harboring rdxA C177stop mutant gene by Etest; type: functional; in short: as §2
Helicobacter pylori [23] = test: Prodrug activation in compound-resistant Helicobacter pylori CAS 015 J56 lysate harboring rdxA L132stop and frxA L39stop mutant genes assessed as compound reduction under oxygenated aerobic condition per mg of protein; in short: as §1
Helicobacter pylori [24] = test: Prodrug activation in Helicobacter pylori RIG 117 J0 lysate assessed as compound reduction under oxygenated aerobic condition per mg of protein; conditions: in vivo; in short: as §3
Helicobacter pylori [25] = test: Prodrug activation in Helicobacter pylori 10593/2 lysate assessed as compound reduction under oxygenated microaerobic condition per mg of protein; in short: as §1
Helicobacter pylori [26] = test: Prodrug activation in Helicobacter pylori 10593/2 lysate assessed as compound reduction under argonized aerobic condition per mg of protein; in short: as §3
Helicobacter pylori [27] = test: Prodrug activation in Helicobacter pylori CAS 015 J0 lysate assessed as compound reduction under oxygenated microaerobic condition per mg of protein; in short: as §1
Helicobacter pylori [28] = test: Prodrug activation in Helicobacter pylori RIG 117 J0 lysate assessed as compound reduction under oxygenated microaerobic condition per mg of protein; in short: as §1
Helicobacter pylori [29] = test: Antimicrobial activity against compound-resistant Helicobacter pylori HER 126 V4 by Etest; type: functional; in short: as §2
Helicobacter pylori [30] = test: Prodrug activation in Helicobacter pylori HER 126 V1 lysate assessed as compound reduction under oxygenated aerobic condition per mg of protein; conditions: in vivo; in short: as §3
Helicobacter pylori [31] = test: Antimicrobial activity against Helicobacter pylori 10593/2 by Etest; type: functional; in short: as §2
Helicobacter pylori [32] = test: Prodrug activation in compound-resistant Helicobacter pylori HER 126 V4 lysate assessed as compound reduction under argonized microaerobic condition per mg of protein; in short: as §1
[33] = Drug activation in metronidazole-resistant Helicobacter pylori CAS 015 J56 lysate harboring rdxA L132stop and frxA L39stop mutant genes; type: organism-based
[34] = Drug activation in metronidazole-susceptible Helicobacter pylori HER 126 V1 lysate
[35] = Drug activation in metronidazole-resistant Helicobacter pylori HER 126 V4 lysate
[36] = Drug activation in metronidazole-susceptible Helicobacter pylori RIG 117 J0 lysate
[37] = Drug activation in metronidazole-resistant Helicobacter pylori RIG 117 J56 lysate
[38] = Drug activation in metronidazole-susceptible Helicobacter pylori CAS 015 J0 lysate
[39] = Drug activation in metronidazole-resistant Helicobacter pylori 10593a/2 lysate
[40] = Drug activation in metronidazole-susceptible Helicobacter pylori 10593/2 lysate

Cc1ncc([N+](=O)[O-])n1CCO [METRONIDAZOLE]
Activity (Helicobacter pylori [1]): 13 nmol/min
MIC (Helicobacter pylori [2]): 2 µg/mL (≈ 11.7 µM)
Activity (Helicobacter pylori [3]): 32 nmol/min
Activity (Helicobacter pylori [4]): 9 nmol/min
MIC (Helicobacter pylori [5]): 32 µg/mL (≈ 187 µM)
MIC (Helicobacter pylori [6]): 4 µg/mL (≈ 23.4 µM)
Activity (Helicobacter pylori [7]): 10 nmol/min
Activity (Helicobacter pylori [8]): 31 nmol/min
Activity (Helicobacter pylori [9]): 20 nmol/min
MIC (Helicobacter pylori [10]): 32 µg/mL (≈ 187 µM)
Activity (Helicobacter pylori [11]): 16 nmol/min
Activity (Helicobacter pylori [12]): 29 nmol/min
Activity (Helicobacter pylori [13]): 33 nmol/min
Activity (Helicobacter pylori [14]): 9 nmol/min
Activity (Helicobacter pylori [15]): 25 nmol/min
Activity (Helicobacter pylori [16]): 18 nmol/min
MIC (Helicobacter pylori [17]): 4 µg/mL (≈ 23.4 µM)
Activity (Helicobacter pylori [18]): 32 nmol/min
Activity (Helicobacter pylori [19]): 18 nmol/min
Activity (Helicobacter pylori [20]): 10 nmol/min
Activity (Helicobacter pylori [21]): 13 nmol/min
MIC (Helicobacter pylori [22]): 64 µg/mL (≈ 374 µM)
Activity (Helicobacter pylori [23]): 13 nmol/min
Activity (Helicobacter pylori [24]): 27 nmol/min
Activity (Helicobacter pylori [25]): 14 nmol/min
Activity (Helicobacter pylori [26]): 36 nmol/min
Activity (Helicobacter pylori [27]): 15 nmol/min
Activity (Helicobacter pylori [28]): 19 nmol/min
MIC (Helicobacter pylori [29]): 64 µg/mL (≈ 374 µM)
Activity (Helicobacter pylori [30]): 22 nmol/min
MIC (Helicobacter pylori [31]): 2 µg/mL (≈ 11.7 µM)
Activity (Helicobacter pylori [32]): 11 nmol/min

Cc1cc2nc3c(=O)[nH]c(=O)nc-3n(C[C@H](O)[C@H](O)[C@H](O)COP(=O)(O)OP(=O)(O)OC[C@H]3O[C@@H](n4cnc5c(N)ncnc54)[C@H](O)[C@@H]3O)c2cc1C [FLAVIN ADENIN DINUCLEOTIDE]
Km [33]: 24 µM
Km [34]: 6 µM
Km [35]: 17 µM
Km [36]: 95 µM
Km [37]: 11 µM
Km [38]: 2.4 µM
Km [39]: 5 µM
Km [40]: 2.1 µM

NC(=O)N/N=C/c1ccc([N+](=O)[O-])o1 [NITROFURAZONE]
Km [33]: 3.3 µM
Km [34]: 13.1 µM
Km [35]: 6.8 µM
Km [36]: 8.1 µM
Km [37]: 8.5 µM
Km [38]: 8.8 µM
Km [39]: 6 µM
Km [40]: 2.8 µM
